Laboratory results from ChEMBL document CHEMBL1143135, “A structure-activity relationship study and combinatorial synthetic approach of C-terminal modified bifunctional peptides that are delta/mu opioid receptor agonists and neurokinin 1 receptor antagonists” (J Med Chem, 2008).

Key:
Substance-P receptor = Substance-P receptor (Homo sapiens, UniProt P25103); assay: Displacement of [3H]substance P from human NK1 receptor expressed in CHO cells; assay type: cell-based
[1] = molecular target: Substance-P receptor (Rattus norvegicus) (UniProt P14600); assay: Displacement of [3H]substance P from rat NK1 receptor expressed in CHO cells; assay type: cell-based
[2] = Lipophilicity, log D at pH 7.4; assay type: physicochemical; settings: buffer
Method in brief: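 2 mg peptide in 500 µL 0.05 M HEPES/0.1 M NaCl, pH 7.4, shaken with 500 µL 1-octanol for 12 h at rt. Phases separated by centrifugation and each phase analysed by HPLC at 230 nm.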

[3] = molecular target: Substance-P receptor (Cavia porcellus) (UniProt P30547); assay: Antagonist activity at NK1 receptor in Hartley guinea pig isolated ileum assessed as inhibition of substance P-induced muscle contraction; assay type: functional, tissue-based
Method in brief: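 Guinea pig ileum LMMP preparation in 1 µM naloxone. Full substance P concentration–response curves run with and without test compound; maximal substance P peak taken as 100%. Ke is the antagonist concentration that halves substance P activity, from at least four tissues.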

[4] = molecular target: Substance-P receptor (Rattus norvegicus) (UniProt P14600); assay: Displacement of [3H]substance P from rat NK1 receptor expressed in CHO cells at 1 uM; assay type: cell-based

Substance-P receptor, sequence (P25103 whole entry): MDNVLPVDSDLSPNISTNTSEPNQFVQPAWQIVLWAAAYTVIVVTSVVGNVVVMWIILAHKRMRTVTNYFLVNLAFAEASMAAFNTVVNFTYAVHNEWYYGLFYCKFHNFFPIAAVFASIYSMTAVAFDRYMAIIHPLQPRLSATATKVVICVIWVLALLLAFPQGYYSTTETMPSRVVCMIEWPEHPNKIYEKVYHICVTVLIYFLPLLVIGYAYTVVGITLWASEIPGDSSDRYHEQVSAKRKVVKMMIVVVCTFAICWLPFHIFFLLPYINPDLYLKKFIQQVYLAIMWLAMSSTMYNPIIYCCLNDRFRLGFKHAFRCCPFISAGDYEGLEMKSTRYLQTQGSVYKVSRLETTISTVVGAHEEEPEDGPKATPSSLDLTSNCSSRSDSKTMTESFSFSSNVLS
Substance-P receptor (Rattus norvegicus), sequence (P14600 whole entry): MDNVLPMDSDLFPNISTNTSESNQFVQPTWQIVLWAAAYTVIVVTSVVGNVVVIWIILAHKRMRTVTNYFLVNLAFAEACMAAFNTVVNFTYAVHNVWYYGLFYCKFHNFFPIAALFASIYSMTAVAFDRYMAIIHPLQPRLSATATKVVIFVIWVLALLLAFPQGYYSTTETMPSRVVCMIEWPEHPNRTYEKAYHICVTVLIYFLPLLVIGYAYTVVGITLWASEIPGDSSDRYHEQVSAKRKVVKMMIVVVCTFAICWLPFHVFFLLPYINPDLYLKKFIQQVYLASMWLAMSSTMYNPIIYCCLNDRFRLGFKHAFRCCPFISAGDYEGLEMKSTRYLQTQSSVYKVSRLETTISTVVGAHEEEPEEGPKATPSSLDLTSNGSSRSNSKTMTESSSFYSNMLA
Substance-P receptor (Cavia porcellus), sequence (P30547 whole entry): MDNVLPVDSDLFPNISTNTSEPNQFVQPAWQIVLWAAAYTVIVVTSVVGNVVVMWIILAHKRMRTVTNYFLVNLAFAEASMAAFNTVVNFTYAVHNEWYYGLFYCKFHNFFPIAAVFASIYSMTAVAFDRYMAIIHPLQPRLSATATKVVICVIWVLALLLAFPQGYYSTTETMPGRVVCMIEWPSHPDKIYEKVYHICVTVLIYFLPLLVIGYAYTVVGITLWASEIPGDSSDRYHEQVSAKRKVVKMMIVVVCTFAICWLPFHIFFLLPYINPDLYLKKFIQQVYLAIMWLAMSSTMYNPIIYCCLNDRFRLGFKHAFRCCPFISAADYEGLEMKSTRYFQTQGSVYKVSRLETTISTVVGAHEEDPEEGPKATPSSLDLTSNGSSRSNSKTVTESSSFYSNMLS

SMILES	logIC50 (Substance-P receptor)	logIC50 [1]	logD [2]	Ki (Substance-P receptor)	Ke [3]	inhibition [4]
CC(C)C[C@H](NC(=O)[C@@H]1CCCN1C(=O)[C@H](Cc1ccccc1)NC(=O)CNC(=O)[C@@H](C)NC(=O)[C@@H](N)Cc1ccc(O)cc1)C(=O)N[C@@H](Cc1c[nH]c2ccccc12)C(=O)NCc1cc(C(F)(F)F)cc(C(F)(F)F)c1	-8.9	-7	–	–	–	–
CC(C)C[C@H](NC(=O)[C@@H]1CCCN1C(=O)[C@H](Cc1ccccc1)NC(=O)CNC(=O)[C@@H](C)NC(=O)[C@@H](N)Cc1ccc(O)cc1)C(=O)N[C@@H](Cc1c[nH]c2ccccc12)C(=O)OCc1ccccc1	-6.7	-6.1	3.8	–	–	–
CC(C)C[C@H](NC(=O)[C@@H]1CCCN1C(=O)[C@H](Cc1ccccc1)NC(=O)CNC(=O)[C@@H](C)NC(=O)[C@@H](N)Cc1ccc(O)cc1)C(=O)N[C@@H](Cc1c[nH]c2ccccc12)C(=O)OCc1cc(C(F)(F)F)cc(C(F)(F)F)c1	-10	-8.3	–	0.046 nM	3.6 nM	–
CC(C)C[C@H](NC(=O)[C@@H]1CCCN1C(=O)[C@H](Cc1ccccc1)NC(=O)CNC(=O)[C@@H](C)NC(=O)[C@@H](N)Cc1ccc(O)cc1)C(=O)N[C@@H](Cc1c[nH]c2ccccc12)C(=O)NCc1ccccc1	-7.5	–	3.3	–	26 nM	30%
CC(C)C[C@H](NC(=O)[C@@H]1CCCN1C(=O)[C@H](Cc1ccccc1)NC(=O)CNC(=O)[C@@H](C)NC(=O)[C@@H](N)Cc1ccc(O)cc1)C(=O)N[C@@H](Cc1c[nH]c2ccccc12)C(=O)N(C)Cc1ccccc1	-8.5	–	3.5	–	–	33%
CC(C)C[C@H](NC(=O)[C@@H]1CCCN1C(=O)[C@H](Cc1ccccc1)NC(=O)CNC(=O)[C@@H](C)NC(=O)[C@@H](N)Cc1ccc(O)cc1)C(=O)N[C@@H](Cc1c[nH]c2ccccc12)C(=O)N(C)Cc1cc(C(F)(F)F)cc(C(F)(F)F)c1	-8.5	-7.7	–	–	–	–
